Data set [1] concerns the target T1, 85/88 kDa calcium-independent phospholipase A2 (Homo sapiens) (UniProt O60733).
T1 sequence (whole entry): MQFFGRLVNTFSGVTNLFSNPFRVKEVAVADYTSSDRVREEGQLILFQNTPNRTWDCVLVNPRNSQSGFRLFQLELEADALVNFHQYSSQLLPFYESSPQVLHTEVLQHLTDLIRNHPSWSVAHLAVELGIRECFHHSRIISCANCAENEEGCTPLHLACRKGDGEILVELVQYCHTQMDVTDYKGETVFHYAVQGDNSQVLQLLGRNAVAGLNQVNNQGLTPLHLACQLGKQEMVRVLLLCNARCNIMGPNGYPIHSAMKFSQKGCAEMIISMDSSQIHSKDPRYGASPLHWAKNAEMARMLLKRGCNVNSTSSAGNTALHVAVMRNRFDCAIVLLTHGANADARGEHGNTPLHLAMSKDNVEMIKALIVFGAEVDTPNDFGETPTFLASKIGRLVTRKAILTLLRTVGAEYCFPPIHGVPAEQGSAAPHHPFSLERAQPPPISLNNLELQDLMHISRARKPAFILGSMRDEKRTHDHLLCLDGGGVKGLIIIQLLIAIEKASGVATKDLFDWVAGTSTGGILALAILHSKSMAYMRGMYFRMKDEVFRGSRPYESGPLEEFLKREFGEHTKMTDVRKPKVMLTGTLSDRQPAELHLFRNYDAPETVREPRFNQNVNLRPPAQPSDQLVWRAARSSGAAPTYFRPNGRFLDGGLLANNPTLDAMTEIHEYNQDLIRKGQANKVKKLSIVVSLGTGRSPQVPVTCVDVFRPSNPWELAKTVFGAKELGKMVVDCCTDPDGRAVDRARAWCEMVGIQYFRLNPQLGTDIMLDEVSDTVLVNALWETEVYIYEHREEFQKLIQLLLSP
Put plainly: Inhibition of human recombinant G6A iPLA2 at 0.091 mole fraction using arachidonyl-1-14C PAPC and PAPC incubated for 30 mins by HPLC-MS analysis based radioactivity-based group specific mixed micelle assay relative to control. A digest of the protocol: (§1)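 Human recombinant GVIA iPLA2, radioactivity mixed-micelle assay. Substrate: 400 μM Triton X-100, 98.3 μM PAPC, 1.7 μM arachidonyl-1-14C PAPC. Buffer: 100 mM HEPES pH 7.5, 2 mM ATP, 4 mM DTT. Screened at 0.091 mole fraction from DMSO.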

Data set [2] concerns the target T2, Cytosolic phospholipase A2 (Homo sapiens) (UniProt P47712).
T2 sequence (whole entry): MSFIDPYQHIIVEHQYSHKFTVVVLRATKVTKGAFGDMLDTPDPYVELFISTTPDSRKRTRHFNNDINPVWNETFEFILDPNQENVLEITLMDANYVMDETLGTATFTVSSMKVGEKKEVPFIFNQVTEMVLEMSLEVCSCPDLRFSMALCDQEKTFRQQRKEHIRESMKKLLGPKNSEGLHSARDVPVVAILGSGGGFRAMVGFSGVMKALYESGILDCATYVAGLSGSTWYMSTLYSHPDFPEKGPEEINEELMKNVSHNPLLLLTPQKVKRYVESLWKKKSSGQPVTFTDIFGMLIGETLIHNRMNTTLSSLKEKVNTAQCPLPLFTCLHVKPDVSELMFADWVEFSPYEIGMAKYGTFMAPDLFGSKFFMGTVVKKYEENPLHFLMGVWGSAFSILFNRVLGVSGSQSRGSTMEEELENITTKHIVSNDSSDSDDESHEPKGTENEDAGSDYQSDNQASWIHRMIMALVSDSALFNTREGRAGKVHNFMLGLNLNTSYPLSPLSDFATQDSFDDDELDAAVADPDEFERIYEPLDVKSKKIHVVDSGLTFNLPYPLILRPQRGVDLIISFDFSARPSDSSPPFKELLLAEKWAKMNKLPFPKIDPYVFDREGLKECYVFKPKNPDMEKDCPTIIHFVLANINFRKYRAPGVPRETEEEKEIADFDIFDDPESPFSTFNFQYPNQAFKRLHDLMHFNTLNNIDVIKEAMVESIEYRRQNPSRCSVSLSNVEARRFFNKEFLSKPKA
As to the kind of experiment: Inhibition of human recombinant G4A cPLA2 at 0.091 mole fraction using arachidonyl-1-14C PAPC , PAPC and PIP2 incubated for 30 mins by HPLC-MS analysis based radioactivity-based group specific mixed micelle assay. A digest of the protocol: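 Human recombinant GIVA cPLA2, radioactivity mixed-micelle assay. Substrate: 400 μM Triton X-100, 95.3 μM PAPC, 1.7 μM arachidonyl-1-14C PAPC, 3 μM PIP2. Buffer: 100 mM HEPES pH 7.5, 90 μM CaCl2, 2 mM DTT, 0.1 mg/ml BSA. Screened at 0.091 mole fraction from DMSO stock. XI(50) fitted from % inhibition vs log mole fraction.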

For data set [3], the species on record is Homo sapiens. Put plainly: Inhibition of human recombinant G5 sPLA2 at 0.091 mole fraction using arachidonyl-1-14C PAPC and PAPC by HPLC-MS analysis based radioactivity-based group specific mixed micelle assay relative to control. A digest of the protocol: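 Human recombinant GV sPLA2, radioactivity mixed-micelle assay. Substrate: 400 μM Triton X-100, 98.3 μM PAPC, 1.7 μM arachidonyl-1-14C PAPC. Buffer: 50 mM Tris-HCl pH 8.0, 5 mM CaCl2. Compound added from DMSO at 0.091 mole fraction; percent inhibition measured.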

The target in data set [4] is T1, 85/88 kDa calcium-independent phospholipase A2 (Homo sapiens). As to the kind of experiment: (§2) Inhibition of human recombinant G6A iPLA2 using arachidonyl-1-14C PAPC and PAPC incubated for 30 mins by HPLC-MS analysis based radioactivity-based group specific mixed micelle assay. A digest of the protocol:
as §1

Data set [5] concerns the target T3, 85/88 kDa calcium-independent phospholipase A2 (Homo sapiens, UniProt O60733).
T3 sequence (O60733 whole entry): T1 sequence (whole entry)
The description is as §2. A digest of the protocol: as §1

Data set [6] deals with INS1. As to the kind of experiment: Inhibition of IL-1beta/IFNgamma-induced apoptosis in rat INS-1 cells at 0.1 uM after 16 hrs by DAPI-based TUNEL assay. Format: functional, cell-based. A digest of the protocol: (§3)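 INS-1 cells exposed 16 h to IL-1β (100 U/mL) plus IFNγ (300 U/mL), with or without compound (0.10–10 μM) or DMSO vehicle (1 μL/mL). Apoptosis read by TUNEL (green) over total DAPI-stained nuclei, 6 fields per slide. The 6-field mean per slide is one replicate (n=3–12). Results given as mean ± SEM percent apoptotic cells.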

In data set [7] the test system is INS1. As to the kind of experiment: Inhibition of IL-1beta/IFNgamma-induced apoptosis in rat INS-1 cells at 1 uM after 16 hrs by DAPI-based TUNEL assay. Format: functional. To be noted: INS1, 16 h. A digest of the protocol: as §3
In data set [8] the test system is INS1. Put plainly: Inhibition of IL-1beta/IFNgamma-induced apoptosis in rat INS-1 cells at 10 uM after 16 hrs by DAPI-based TUNEL assay. Format: functional. To be noted: INS1, 16 h. A digest of the protocol: as §3
Data set [9] has as its system INS1. Put plainly: Cytotoxicity against rat INS-1 cells assessed as cell death at 10 uM after 16 hrs by TUNNEL assay (reference value: 7.06 +/- 0.36%). Format: cell-based. To be noted: ins1, 16 h.
The species named for data set [10] is Homo sapiens. Put plainly: Selectivity index, ratio of IC50 for inhibition of human recombinant G4A cPLA2 to IC50 for inhibition of human recombinant G6A iPLA2.
Data set [11] relates to INS1. As to the kind of experiment: Inhibition of IL-1beta/IFNgamma-induced apoptosis in rat INS-1 cells at 0.1 to 10 uM after 16 hrs by DAPI-based TUNEL assay.

pIC50: −log10 of the molar value. The source made the active and inactive calls. No cut-off for these calls is given here. A value given as a limit tells only on which side of the number the result lay.

By inhibition is commonly meant the share of the control response that was lost under treatment. As for `CC(C)C1OC(=O)C1CCCc1ccccc1` (centres undefined), the inhibition in data set [1] is 93%; in data set [2], 85%; in [3], 29%.
On to `CC1OC(=O)C1CCCc1ccc2ccccc2c1` (centres undefined), for which the inhibition turned out to be 89% in data set [1], 85% in data set [2] and 26% in data set [3].
Regarding `CCC1OC(=O)C1CCCc1ccc2ccccc2c1` (centres undefined), the inhibition in data set [1] was 93%; in data set [2], 85%; in [3], 29%.
Regarding `CCCC1OC(=O)C1CCCCc1ccc2ccccc2c1` (centres undefined), the inhibition in data set [1] worked out at 97%; in [2] it was 71%.
The corresponding values for `CCCC1OC(=O)C1CCCCc1ccccc1` (centres undefined) are 100% and 84%.
As to `CCCC1OC(=O)C1CCCc1ccc(OC)cc1` (centres undefined), the results for the inhibition in data set [1] and in [2] were 96% and 76%, respectively.
The corresponding values for `CCCC1OC(=O)C1CCCc1ccc2ccccc2c1` (centres undefined) are 98% and 77%.
The corresponding values for `CCCC1OC(=O)C1CCCc1ccccc1` (centres undefined) are 96% and 81%.
Consider `CCCCCCC1OC(=O)C1CCCc1ccc(-c2ccccc2)cc1` (centres undefined), for which the inhibition is 78% in data set [1], 58% in [2] and 40% in [3].
The corresponding values for `CCCCCCC1OC(=O)C1CCCc1ccc2ccccc2c1` (centres undefined) are 59%, 54% and 40%.
As to `CCCCCCC1OC(=O)C1CCCc1ccccc1` (centres undefined), the inhibition in data set [1] was found to be 89%; in [2], 91%; in data set [3], 47%.
As to `COc1ccc(CCCCC(=O)C(F)(F)C(F)(F)F)cc1`, in data set [3], the inhibition worked out at 33%.
As to `COc1ccc(CCSCC(=O)c2noc(C(C)(C)C)n2)cc1`, the XI50 (mole fraction) in [4] was 0.0057. Also, in [3], the inhibition was found to be 38%.
Consider `O=C(CCCCc1ccc2ccccc2c1)C(F)(F)F`, for which the inhibition in data set [3] was found to be 37%.
Consider `O=C(CCCCc1ccccc1)C(F)(F)C(F)(F)F`, for which the inhibition in [3] was 28%.
As a reminder, the pIC50 is the IC50 on a negative log10 scale, so that one unit is a factor of ten. As to `CCC[C@@H]1OC(=O)[C@@H]1CCCCc1ccccc1` (racemic), the inhibition came to 99% in [1], 94% in data set [2] and 34% in [3]. In addition, the XI50 (mole fraction) in data set [4] came out at 0.007. Also, in data set [5], the pIC50 was 5.46.
In the case of `CCC[C@H]1OC(=O)[C@@H]1CCCCc1ccccc1` (racemic), the inhibition was 100% in data set [1], 88% in [2], 25% in [3] and “Dose-dependent effect” in [11]. Moreover, in data set [4], the XI50 (mole fraction) turned out to be 2.1e-06. The pIC50 in [5] was 9.00. For the same compound, in data set [6], the inhibition entry was “inactive”. Moreover, the inhibition at 1 µM in data set [7] is 28%. In data set [8], this compound came in with an inhibition at 10 µM of 41%. The Activity in [9] came to 9.51%. The Ratio IC50 in [10] was 22000.
`CCC[C@@H]1OC(=O)[C@@H]1CCCCc1ccc2ccccc2c1` (racemic): the inhibition in data set [1] was 95%; in data set [2], 72%; in data set [3], under 25%. Further, the XI50 (mole fraction) in data set [4] amounted to 0.0021.
The corresponding values for `CCC[C@@H]1OC(=O)[C@@H]1CCCc1ccc(OC)cc1` (racemic) are 85%, 95%, 29% and 0.038.
Take `CCC[C@@H]1OC(=O)[C@@H]1CCCc1ccc2ccccc2c1` (racemic): the inhibition in [1] amounted to 81%; in data set [2] it was 89%; in [3] it was 27%.
For `CCC[C@@H]1OC(=O)[C@@H]1CCCc1ccccc1` (racemic) the same measures were 92%, 97% and under 25%.
Take `CCC[C@H]1OC(=O)[C@@H]1CCCCc1ccc2ccccc2c1` (racemic): the values for the inhibition in data set [1], in [2] and in data set [3] were 99%, 59% and 29%, respectively. Moreover, the XI50 (mole fraction) in data set [4] came to 9e-05.
Turning to `CCC[C@H]1OC(=O)[C@@H]1CCCc1ccc(OC)cc1` (racemic), the inhibition stood at 99% in data set [1], 85% in data set [2] and 26% in [3]. In addition, in data set [4], the XI50 (mole fraction) worked out at 0.00019.
`CCC[C@H]1OC(=O)[C@@H]1CCCc1ccc2ccccc2c1` (racemic): the inhibition is 98% in data set [1], 73% in [2] and 30% in [3]. Moreover, the XI50 (mole fraction) in data set [4] came to 0.0003.
Take `CCC[C@H]1OC(=O)[C@@H]1CCCc1ccccc1` (racemic): the figures for the inhibition in [1], in data set [2] and in data set [3] were 99%, 90% and 25%, respectively. Also, in data set [4], the XI50 (mole fraction) stood at 0.00019.

Values taken from ChEMBL document CHEMBL4400556, “β-Lactones: A Novel Class of Ca2+-Independent Phospholipase A2 (Group VIA iPLA2) Inhibitors with the Ability To Inhibit β-Cell Apoptosis” (J Med Chem, 2019).
